Measured values taken from ChEMBL document CHEMBL1140506, “Molecular design of histone deacetylase inhibitors by aromatic ring shifting in chlamydocin framework” (Bioorg Med Chem, 2007).
Non-standard residues stand in square brackets, D forms with d. Residues, ends and D or L forms follow the SMILES beside them. Ahp(7-SS(2-pyridyl)) = N[C@@H](CCCCCSSc1ccccn1)C(=O)O; Aib = CC(C)(N)C(=O)O

Legend:
[1] = Induction of wild-type p21 promoter activation in mink Mv1Lu cells after 18 hrs by luciferase assay relative to basal level; type: functional, Neovison vison
How it was run: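 Stable Mv1Lu clone (MFLL-9) carrying p21 promoter (2.4 kb genomic fragment)–luciferase reporter, G418-selected. Cells (1 × 10^5) plated 6 h, then exposed 18 h to various drug concentrations. Luciferase activity of lysates measured by luminometer, normalized to lysate protein; concentration giving 10-fold induction over basal level reported as EC1000.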

[2] = molecular target: T1, Protein deacetylase HDAC6 (Mus musculus, UniProt Q9Z2V5); assay: Inhibition of mouse HDAC6 expressed in 293T cells; type: cell-based
T1 sequence (Q9Z2V5 whole entry): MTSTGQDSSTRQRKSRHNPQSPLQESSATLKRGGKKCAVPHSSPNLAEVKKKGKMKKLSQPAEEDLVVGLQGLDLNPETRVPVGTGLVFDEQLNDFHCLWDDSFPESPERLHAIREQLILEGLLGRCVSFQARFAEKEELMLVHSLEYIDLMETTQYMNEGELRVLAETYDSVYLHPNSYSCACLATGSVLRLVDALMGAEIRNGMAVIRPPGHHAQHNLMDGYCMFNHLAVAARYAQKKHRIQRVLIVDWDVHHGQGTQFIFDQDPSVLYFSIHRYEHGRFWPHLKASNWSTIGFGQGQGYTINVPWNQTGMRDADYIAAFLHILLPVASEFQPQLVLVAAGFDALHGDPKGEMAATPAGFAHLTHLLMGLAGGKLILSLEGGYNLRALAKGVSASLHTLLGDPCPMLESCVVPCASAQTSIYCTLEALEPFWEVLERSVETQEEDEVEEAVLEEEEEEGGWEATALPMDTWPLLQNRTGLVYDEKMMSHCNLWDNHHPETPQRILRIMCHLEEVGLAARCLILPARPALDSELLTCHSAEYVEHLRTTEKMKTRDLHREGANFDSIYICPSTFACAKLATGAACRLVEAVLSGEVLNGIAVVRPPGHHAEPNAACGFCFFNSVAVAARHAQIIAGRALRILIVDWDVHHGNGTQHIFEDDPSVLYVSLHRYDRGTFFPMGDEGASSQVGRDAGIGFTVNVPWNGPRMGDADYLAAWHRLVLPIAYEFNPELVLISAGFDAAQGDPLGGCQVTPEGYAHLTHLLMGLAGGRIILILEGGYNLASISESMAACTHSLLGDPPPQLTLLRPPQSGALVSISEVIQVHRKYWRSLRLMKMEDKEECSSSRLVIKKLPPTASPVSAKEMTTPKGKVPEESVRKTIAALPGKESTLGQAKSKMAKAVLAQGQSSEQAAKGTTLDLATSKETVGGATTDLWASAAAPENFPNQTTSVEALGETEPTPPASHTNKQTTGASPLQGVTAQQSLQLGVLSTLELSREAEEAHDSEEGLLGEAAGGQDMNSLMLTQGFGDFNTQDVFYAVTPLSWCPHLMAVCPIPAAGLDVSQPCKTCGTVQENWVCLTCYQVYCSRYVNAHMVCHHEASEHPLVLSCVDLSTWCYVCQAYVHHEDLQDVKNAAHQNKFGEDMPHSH

Homo sapiens = species on record: Homo sapiens; assay: Selectivity for human HDAC4 over human HDAC1
How it was run: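 Selectivity calculated from IC50 values against FLAG-tagged human HDAC4 and HDAC1, each transiently expressed in 293T cells, anti-FLAG immunopurified and FLAG-peptide eluted. Ac-KGLGK(Ac)-MCA substrate, pH 8.0 Tris buffer with 0.1 mM DTT, 37 °C 30 min. Trypsin development, then AMC fluorescence read.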

Histone deacetylase 1 = Histone deacetylase 1 (Homo sapiens, UniProt Q13547); assay: Inhibition of human HDAC1 expressed in 293T cells; type: cell-based
Sequence of Histone deacetylase 1 (Q13547 whole entry): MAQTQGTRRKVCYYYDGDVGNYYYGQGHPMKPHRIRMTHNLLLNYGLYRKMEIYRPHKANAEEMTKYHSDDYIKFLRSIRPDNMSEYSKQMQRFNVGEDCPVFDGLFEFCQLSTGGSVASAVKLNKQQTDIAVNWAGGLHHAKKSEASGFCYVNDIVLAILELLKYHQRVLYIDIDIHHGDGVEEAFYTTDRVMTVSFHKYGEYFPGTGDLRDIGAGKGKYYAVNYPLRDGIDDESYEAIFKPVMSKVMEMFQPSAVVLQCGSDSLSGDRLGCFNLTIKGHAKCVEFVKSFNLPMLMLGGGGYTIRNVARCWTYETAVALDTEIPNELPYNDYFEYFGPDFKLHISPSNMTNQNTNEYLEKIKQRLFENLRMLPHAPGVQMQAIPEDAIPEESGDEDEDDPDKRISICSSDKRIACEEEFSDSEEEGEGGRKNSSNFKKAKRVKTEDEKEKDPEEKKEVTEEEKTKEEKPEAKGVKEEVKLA

Histone deacetylase 4 = Histone deacetylase 4 (Homo sapiens, UniProt P56524); assay: Inhibition of human HDAC4 expressed in 293T cells; type: cell-based
Sequence of Histone deacetylase 4 (P56524 whole entry): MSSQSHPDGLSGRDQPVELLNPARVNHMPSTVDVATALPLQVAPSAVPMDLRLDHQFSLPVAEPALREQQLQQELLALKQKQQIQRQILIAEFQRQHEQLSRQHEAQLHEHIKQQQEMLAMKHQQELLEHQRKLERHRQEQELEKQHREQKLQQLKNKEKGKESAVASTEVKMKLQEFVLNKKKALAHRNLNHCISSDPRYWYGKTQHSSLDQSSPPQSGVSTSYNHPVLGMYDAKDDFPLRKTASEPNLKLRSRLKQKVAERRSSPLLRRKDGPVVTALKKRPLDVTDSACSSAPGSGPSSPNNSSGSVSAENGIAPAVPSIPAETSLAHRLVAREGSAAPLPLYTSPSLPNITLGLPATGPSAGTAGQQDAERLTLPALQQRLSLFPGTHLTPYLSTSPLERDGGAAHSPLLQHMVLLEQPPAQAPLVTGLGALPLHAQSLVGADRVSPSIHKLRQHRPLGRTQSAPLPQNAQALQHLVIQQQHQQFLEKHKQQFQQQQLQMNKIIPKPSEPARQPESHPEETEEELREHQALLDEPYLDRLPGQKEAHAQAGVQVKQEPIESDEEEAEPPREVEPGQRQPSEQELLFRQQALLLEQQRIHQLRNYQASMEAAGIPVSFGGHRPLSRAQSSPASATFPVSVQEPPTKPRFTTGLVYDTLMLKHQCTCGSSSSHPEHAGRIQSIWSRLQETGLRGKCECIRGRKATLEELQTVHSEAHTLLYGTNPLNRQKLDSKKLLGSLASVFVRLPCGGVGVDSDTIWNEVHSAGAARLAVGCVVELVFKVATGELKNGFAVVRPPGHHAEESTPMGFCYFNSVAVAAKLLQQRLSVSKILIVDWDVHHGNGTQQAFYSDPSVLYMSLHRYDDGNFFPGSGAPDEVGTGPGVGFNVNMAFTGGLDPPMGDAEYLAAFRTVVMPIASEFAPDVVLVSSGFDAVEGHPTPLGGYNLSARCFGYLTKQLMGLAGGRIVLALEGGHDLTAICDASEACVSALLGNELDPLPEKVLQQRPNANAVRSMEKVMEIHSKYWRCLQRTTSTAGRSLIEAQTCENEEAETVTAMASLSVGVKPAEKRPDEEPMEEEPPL

SMILES	EC1000 [1] [nM]	IC50 [2] [nM]	Ratio IC50 (Homo sapiens)	IC50 (Histone deacetylase 1) [nM]	IC50 (Histone deacetylase 4) [nM]
CC1(C)NC(=O)[C@H](CCCCCSSc2ccccn2)NC(=O)[C@H]2CCCN2C(=O)[C@H](CO)NC1=O	580	26	1.6	6.4	4
C[C@@H]1NC(=O)[C@@](C)(Cc2ccccc2)NC(=O)[C@H](CCCCCSSc2ccccn2)NC(=O)[C@H]2CCCN2C1=O	25600	71	2.4	170	70
CC1(C)NC(=O)[C@H](CCCCCSSc2ccccn2)NC(=O)[C@H]2CCCN2C(=O)[C@H](c2ccccc2)NC1=O	7400	86	1.5	88	56
CC1(C)NC(=O)[C@H](CCCCCSSc2ccccn2)NC(=O)[C@H]2CCCN2C(=O)[C@H](CCCc2ccccc2)NC1=O	110	43	1.9	5.3	2.7
C[C@@H]1NC(=O)[C@@]2(CCc3ccccc32)NC(=O)[C@H](CCCCCSSc2ccccn2)NC(=O)[C@H]2CCCN2C1=O	55	12	1.1	2.7	2.4
C[C@H]1CN2Cc3ccccc3C[C@@H]2C(=O)N[C@@H](CCCCCSSc2ccccn2)C(=O)NC(C)(C)C(=O)N1	–	–	1.1	–	–
C[C@@H]1NC(=O)C(C)(C)NC(=O)[C@H](CCCCCSSc2ccccn2)NC(=O)[C@H]2CCCN2C1=O	750	43	1.8	9.4	5.2
C[C@@H]1NC(=O)C2(Cc3ccccc3C2)NC(=O)[C@H](CCCCCSSc2ccccn2)NC(=O)[C@H]2CCCN2C1=O	140	8.8	1.2	2	1.6
CC1(C)NC(=O)[C@H](CCCCCSSc2ccccn2)NC(=O)[C@H]2CCCN2C(=O)[C@H](CCc2ccccc2)NC1=O	320	36	1.9	6.2	3.2
C[C@@H]1NC(=O)C(C)(C)NC(=O)[C@H](CCCCCSSc2ccccn2)NC(=O)[C@H]2Cc3ccccc3CN2C1=O [listing 1 of 2 here]	–	29	–	4.7	4.2
CC1(C)NC(=O)[C@H](CCCCCSSc2ccccn2)NC(=O)[C@H]2CCCN2C(=O)[C@H](COCc2ccccc2)NC1=O	72	24	2	3.2	1.6
C[C@@H]1NC(=O)C(C)(C)NC(=O)[C@H](CCCCCSSc2ccccn2)NC(=O)[C@H]2Cc3ccccc3CN2C1=O [listing 2 of 2 here]	200	–	–	–	–
CC1(C)NC(=O)[C@H](CCCCCSSc2ccccn2)NC(=O)[C@H]2CCCN2C(=O)[C@H](Cc2ccccc2)NC1=O (cyclo([Aib]F[dP][Ahp(7-SS(2-pyridyl))]))	45	40	2.1	3.9	1.8
C[C@@H]1NC(=O)[C@]2(CCc3ccccc32)NC(=O)[C@H](CCCCCSSc2ccccn2)NC(=O)[C@H]2CCCN2C1=O	2000	33	1.4	36	25
C[C@@H]1NC(=O)[C@](C)(Cc2ccccc2)NC(=O)[C@H](CCCCCSSc2ccccn2)NC(=O)[C@H]2CCCN2C1=O	550	56	1.6	3.7	2.2
